Assay [1] has as its system mice with chronic constriction injury (CCI) of the sciatic nerve. As to conditions: cited from earlier work; for Reversal of neuropathic pain following CCI in mice: via an A3AR-mediated mechanism.
Assay [2] relates to A3AR−/− mice with CCI of the sciatic nerve. Nature of the assay: CCI model of neuropathic pain in A3AR knockout mice. Type of assay: in vivo, mouse. As to conditions: i.p. 3 µmol/kg, male A3AR knock-out mice.
Assay [3] relates to mice with chronic constriction injury (CCI) of the sciatic nerve. Nature of the assay: CCI model of neuropathic pain. As to conditions: for Effect on Paw Withdrawal Thresholds (PWT) in contralateral paws: data not shown; for Time of maximal effect on mechano-allodynia: i.p. 3 µmol/kg on D7 after CCI; for Reversal of mechano-allodynia after CCI: i.p. 3 µmol/kg on day 7 (D7) after CCI, mouse. The format is in vivo, mouse. The method in brief:
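Male CD-1 mice (25–30 g), housed 4–5 per cage with a 12 h light/dark cycle. CCI of the left sciatic nerve (Bennett model) under isoflurane (3% induction, 2% maintenance in 100% O2); wound closed with a muscle suture and skin clip. Test compound or vehicle (5% DMSO in saline) given i.p. at 3 µmol/kg on D7, at peak mechano-allodynia. Experimenters blinded; mean ± SEM.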

A further assay addresses T1, hA3AR (Homo sapiens, UniProt P0DMS8).
T1 sequence (P0DMS8 1-318): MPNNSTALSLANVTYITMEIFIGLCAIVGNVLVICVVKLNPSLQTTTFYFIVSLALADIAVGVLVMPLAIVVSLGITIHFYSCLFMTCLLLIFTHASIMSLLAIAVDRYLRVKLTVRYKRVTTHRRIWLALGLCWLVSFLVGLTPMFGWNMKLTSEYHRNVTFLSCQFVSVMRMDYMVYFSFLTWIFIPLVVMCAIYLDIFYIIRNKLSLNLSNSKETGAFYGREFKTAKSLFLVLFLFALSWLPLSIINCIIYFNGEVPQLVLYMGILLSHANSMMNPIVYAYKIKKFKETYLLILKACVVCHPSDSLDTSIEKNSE
Nature of the assay: Radioligand binding at hA3AR.

The target in a further assay is T2, mA3AR (Mus musculus, UniProt Q61618).
T2 sequence (Q61618 1-319): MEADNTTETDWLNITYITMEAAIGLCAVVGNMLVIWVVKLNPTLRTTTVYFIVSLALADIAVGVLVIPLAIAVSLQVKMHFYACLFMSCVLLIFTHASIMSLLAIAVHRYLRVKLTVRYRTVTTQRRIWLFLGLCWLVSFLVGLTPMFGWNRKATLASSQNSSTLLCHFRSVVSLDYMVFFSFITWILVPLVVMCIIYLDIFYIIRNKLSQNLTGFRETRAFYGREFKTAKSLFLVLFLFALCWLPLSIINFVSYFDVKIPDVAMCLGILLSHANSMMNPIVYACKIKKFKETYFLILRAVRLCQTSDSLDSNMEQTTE
Nature of the assay: Radioligand binding at mA3AR.

The target in a further assay is T3, mA1AR (Mus musculus, UniProt Q60612).
T3 sequence (Q60612 1-326): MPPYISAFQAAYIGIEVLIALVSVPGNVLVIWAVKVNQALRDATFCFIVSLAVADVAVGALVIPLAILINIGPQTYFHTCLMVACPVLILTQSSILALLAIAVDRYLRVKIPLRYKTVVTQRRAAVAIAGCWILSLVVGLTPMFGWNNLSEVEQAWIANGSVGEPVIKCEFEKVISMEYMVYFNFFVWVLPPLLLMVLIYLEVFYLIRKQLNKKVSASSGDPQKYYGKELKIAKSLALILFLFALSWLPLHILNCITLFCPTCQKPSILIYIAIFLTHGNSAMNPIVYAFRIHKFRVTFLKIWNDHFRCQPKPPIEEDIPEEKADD
Type of assay: cell-based. As to conditions: tested up to 10 µM.

Entries after “also recorded” stand apart in the source; their conditions may differ. Like-named read-outs stand apart in the source and are kept apart here.

As to `CNC(=O)[C@H]1O[C@@H](n2cnc3c(NCc4cccc(I)c4)ncnc32)[C@H](O)[C@@H]1O` [1a, N^6-(3-iodobenzyl)adenosine-5'-N-methyluronamide], in assay [1], the “Effect on Paw Withdrawal Thresholds (PWT) in contralateral paws” value (“Effect on Paw Withdrawal Thresholds” for short) is on record as “lacked effect” and the “Reversal of neuropathic pain following CCI in mice” value is “reverse the development of neuropathic pain”.

With `CNC(=O)[C@H]1O[C@@H](n2cnc3c(NCc4cccc(I)c4)nc(Cl)nc32)[C@H](O)[C@@H]1O` [1b, 2-Chloro-N^6-(3-iodobenzyl)adenosine-5'-N-methyluronamide], in assay [1], the “Effect on Paw Withdrawal Thresholds” value is given as “lacked effect” and the “Reversal of neuropathic pain following CCI in mice” value is listed as “reverse the development of neuropathic pain”.

Consider `CNC(=O)[C@@]12C[C@@H]1[C@@H](n1cnc3c(NCc4cccc(Cl)c4)nc(C#Cc4ccc(S(=O)(=O)O)cc4)nc31)[C@H](O)[C@@H]2O` [Compound 6, 4-((6-(3-Chlorobenzylamino)-9-((1S,2R,3S,4R,5S)-3,4-dihydroxy-5-(methylcarbamoyl)bicyclo[3.1.0]hexan-2-yl)-9H-purin-2-yl)ethynyl)benzenesulfonic acid], for which the “Anti-allodynic effect in A3AR−/− mice” value in assay [2] was “significantly but not completely abrogated; also recorded: retained the ability to produce a small protective effect”. In addition, in assay [3], the “Effect on Paw Withdrawal Thresholds” value is given as “lacked effect”, the “Time of maximal effect on mechano-allodynia” value is reported as ≤ 1 h and the “Reversal of mechano-allodynia after CCI” value is on record as “reversed mechano-allodynia”.

In the case of `CNC(=O)[C@@]12C[C@@H]1[C@@H](n1cnc3c(NCc4cccc(Cl)c4)nc(C#Cc4cccc(S(=O)(=O)O)c4)nc31)[C@H](O)[C@@H]2O` [Compound 7, 3-((6-(3-Chlorobenzylamino)-9-((1S,2R,3S,4R,5S)-3,4-dihydroxy-5-(methylcarbamoyl)bicyclo[3.1.0]hexan-2-yl)-9H-purin-2-yl)ethynyl)benzenesulfonic acid], the “A3AR selectivity in comparison to the A1AR and A2AAR” value on hA3AR was > 10,000 fold. Besides, the “Anti-allodynic effect in A3AR−/− mice” value in assay [2] is on record as “completely lost; also recorded: completely eliminated”. Further, the “A3AR selectivity in comparison to the A1AR and A2AAR” value on mA3AR is > 1000 fold. The “Functional activity at the mA1AR” value on mA1AR was “completely inactive up to 10 µM”. In assay [3], the “Effect on Paw Withdrawal Thresholds” value is “lacked effect”, the “Time of maximal effect on mechano-allodynia” value is listed as ≤ 1 h and the “Reversal of mechano-allodynia after CCI” value is “reversed mechano-allodynia”.

Consider `CCCOC(=O)c1c(-c2ccccc2)nc(CC)c(C(=O)SCC)c1CCC` [compound 45, 5-propyl-2-ethyl-4-propyl-3-(ethylsulfanylcarbonyl)-6-phenylpyridine-5-carboxylate, reference compound], for which the “Blocking of the anti-allodynic effects of A3AR agonist 1a” value in assay [1] (antagonist administered systemically, identical CCI model) is on record as “completely effective”. Also, the “Effect of antagonist on the anti-allodynic actions of systemic agonist 7” value in assay [3] (45 intrathecal 3 nmol, 7 at 3 µmol/kg) is “had no effect; also recorded: did not block the effects of systemic 7”.

(Values after PMC3858399 (Journal of medicinal chemistry, 2013).)
